Activity calls are given as the source filed them. The rule behind the calls is not given here.
How the values were obtained:
[1] = system: Raji; experiment: Inhibition of TPA-induced EBV early antigen activation in human Raji cells at 10 molar ratio after 48 hrs relative to TPA by indirect immunofluorescence technique; assay type: cell-based; parameters: scale not given: the % may be the effect or the level left; conditions: human gammaherpesvirus 4
[2] = system: Raji; experiment: Inhibition of TPA-induced EBV early antigen activation in human Raji cells at 1000 molar ratio after 48 hrs relative to TPA by indirect immunofluorescence technique; assay type: cell-based; parameters: scale not given: the % may be the effect or the level left; conditions: human gammaherpesvirus 4
[3] = system: Raji; experiment: Cytotoxicity against human Raji cells carrying EBV genome by trypan blue staining method; assay type: cell-based; parameters: concentration or dose not given beside the values
How it was run: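 Raji cells grown in RPMI-1640 with 10% FBS and exposed for 48 h at 37 °C to n-butyric acid (4 mmol), TPA (32 pmol) and test compound in DMSO. Viability of treated cells was read by Trypan Blue staining.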

[4] = system: Raji; experiment: Inhibition of TPA-induced EBV early antigen activation in human Raji cells at 100 molar ratio after 48 hrs relative to TPA by indirect immunofluorescence technique; assay type: cell-based; parameters: scale not given: the % may be the effect or the level left; conditions: human gammaherpesvirus 4
[5] = system: Raji; experiment: Inhibition of TPA-induced EBV early antigen activation in human Raji cells at 500 molar ratio after 48 hrs relative to TPA by indirect immunofluorescence technique; assay type: cell-based; parameters: scale not given: the % may be the effect or the level left; conditions: human gammaherpesvirus 4
[6] = system: Mus musculus; experiment: Inhibition of DMBA-induced/TPA-promoted carcinogenesis in ICR mouse assessed as reduction of papilloma-bearing mice at 85 nmol administered 1 hr before TPA treatment measured after 15 weeks
[7] = system: Mus musculus; experiment: Inhibition of DMBA-induced/TPA-promoted carcinogenesis in ICR mouse assessed as reduction of papilloma-bearing mice at 85 nmol administered 1 hr before TPA treatment measured after 10 weeks
[8] = system: Mus musculus; experiment: Inhibition of DMBA-induced/TPA-promoted carcinogenesis in ICR mouse assessed as reduction of papilloma-bearing mice at 85 nmol administered 1 hr before TPA treatment measured after 20 weeks
[9] = system: Mus musculus; experiment: Inhibition of DMBA-induced/TPA-promoted carcinogenesis in ICR mouse assessed as reduction in number of skin papillomas per mouse at 85 nmol administered 1 hr before TPA treatment measured after 20 weeks; assay type: functional, organism-based
How it was run: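 Female SPF ICR mice, 6 weeks old, 15 per group, with shaved backs. Initiation was a single topical dose of DMBA (100 µg, 390 nmol) in 0.1 mL acetone. From one week later, TPA (1 µg, 1.7 nmol) in acetone was applied twice weekly. Compound (85 nmol in 0.1 mL acetone) was applied topically 1 h before each TPA dose. Papillomas per mouse were recorded weekly for 20 weeks.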

| Structure (SMILES) | Activity [1] [%] | Activity [2] [%] | Activity [3] [%] | Activity [4] [%] | Activity [5] [%] | Papilloma-bearing mice % [6] [%] | Papilloma-bearing mice % [7] [%] | Papilloma-bearing mice % [8] [%] | Activity [9] |
| --- | --- | --- | --- | --- | --- | --- | --- | --- | --- |
| CC(=O)O[C@H]1[C@H](OC(=O)c2ccccc2)[C@@]2(C)[C@@H](OC(=O)/C=C/c3ccccc3)C[C@@H]3C[C@]2(OC3(C)C)[C@@](C)(O)[C@H]1O | 100 | 10.9 | 60 | 86.2 | 52 |  |  |  |  |
| CC(=O)O[C@H]1[C@H](OC(=O)c2ccccc2)[C@@]2(C)[C@@H](OC(=O)/C=C/c3ccccc3)C[C@@H]3[C@@H](O)[C@]2(OC3(C)C)[C@@](C)(O)[C@H]1OC(C)=O | 100 | 10.1 | 60 | 85.2 | 51.3 |  |  |  |  |
| CC1=C(/C=C/C(C)=C/C=C/C(C)=C/C=C/C=C(C)/C=C/C=C(C)/C=C/C2=C(C)CCCC2(C)C)C(C)(C)CCC1 [BETA CAROTENE] | 100 | 8.6 | 70 |  | 33.3 |  |  |  |  |
| CC(=O)O[C@H]1[C@H](OC(=O)c2ccccc2)[C@@]2(C)[C@@H](OC(=O)/C=C/c3ccccc3)C[C@@H]3[C@@H](O)[C@]2(OC3(C)C)[C@@](C)(O)[C@H]1O | 100 | 5.3 | 60 | 85.2 | 35.2 |  |  |  |  |
| CC(=O)O[C@H]1[C@H](OC(=O)c2ccccc2)[C@@]2(C)[C@@H](OC(=O)/C=C/c3ccccc3)C[C@@H]3C[C@]2(OC3(C)C)[C@@](C)(O)[C@H]1OC(C)=O | 100 | 11.8 | 60 | 86.3 | 53.2 |  |  |  |  |
| CC(=O)O[C@H]1[C@H](OC(=O)c2ccccc2)[C@@]2(C)[C@@H](OC(=O)c3ccccc3)C[C@@H]3[C@@H](OC(C)=O)[C@]2(OC3(C)C)[C@@](C)(O)[C@H]1OC(=O)c1cccnc1 | 100 | 7.5 | 60 | 87.6 | 36.6 |  |  |  |  |
| CC(=O)O[C@H]1[C@H](OC(=O)c2ccccc2)[C@@]2(C)[C@@H](OC(=O)c3ccccc3)C[C@@H]3[C@@H](OC(=O)c4ccccc4)[C@]2(OC3(C)C)[C@@](C)(O)[C@H]1O | 100 | 13.7 | 60 | 87.1 | 54.2 |  |  |  |  |
| CC(=O)O[C@H]1[C@H](OC(=O)c2ccccc2)[C@@]2(C)[C@@H](OC(=O)/C=C/c3ccccc3)C[C@@H]3[C@@H](OC(C)=O)[C@]2(OC3(C)C)[C@@](C)(O)[C@H]1O | 100 | 9.3 | 60 | 84.3 | 50.1 |  |  |  |  |
| CC(=O)O[C@H]1[C@H](OC(=O)c2ccccc2)[C@@]2(C)[C@@H](OC(=O)c3ccccc3)C[C@@H]3[C@@H](OC(C)=O)[C@]2(OC3(C)C)[C@@](C)(O)[C@H]1O [2BETA,3BETA,4BETA,TRIHYDROXYCELARBICO] | 98.6 | 0 | 60 | 77.5 | 33.2 | 53.3 | 20 | 90 | Active |
| CC(=O)O[C@H]1[C@H](OC(=O)c2ccccc2)[C@@]2(C)[C@@H](OC(=O)/C=C/c3ccccc3)C[C@@H]3[C@@H](OC(C)=O)[C@]2(OC3(C)C)[C@@](C)(O)[C@H]1OC(C)=O | 100 | 8.9 | 60 | 87.4 | 39.6 |  |  |  |  |
